Results: ChEMBL document CHEMBL6153049, “Functionalized regioisomers of the natural product phenazines myxin and iodinin as potent inhibitors of Mycobacterium tuberculosis and human acute myeloid leukemia cells” (Eur J Med Chem, 2025)
pIC50: −log10 of the molar value.

Assays:
MOLM-13 = test: Cytotoxicity against human MOLM-13 cells assessed as inhibition of cell viability measured after 24 hrs by WST-1 assay; format: functional, cell-based; conditions: MOLM-13, 24 h
Method in brief: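 MOLM-13 seeded at 30,000 cells/well in RPMI with 10 % FBS, 0.2 mM L-glutamine, penicillin/streptomycin. Compounds dissolved in DMSO; 24 h exposure. Viability read by WST-1. Nuclear morphology checked with Hoechst 33342 after formaldehyde fixation. IC50 from four-parameter regression of WST-1 signal. Cells were mycoplasma-tested.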

[1] = Cytotoxicity against rat H9c2 cells assessed as inhibition of cell viability measured after 24 hrs by WST-1 assay; format: toxicity, cell-based
Method in brief: (§1)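 NRK and H9c2 seeded at 5000 cells/well in DMEM with 10 % FBS, 0.2 mM L-glutamine, penicillin/streptomycin. Compounds dissolved in DMSO; 24 h exposure. Viability read by WST-1. Hoechst 33342 nuclear morphology was checked after fixation. IC50 from four-parameter regression of WST-1 signal. Cells were mycoplasma-tested.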

[2] = Cytotoxicity against rat NRK cells assessed as inhibition of cell viability measured after 24 hrs by WST-1 assay; format: toxicity, cell-based; method in brief: as §1
[3] = system: Mycobacterium tuberculosis; test: Antimycobacterial activity against drug-sensitive Mycobacterium tuberculosis H37Rv assessed as bacterial growth inhibition measured after 1 week by MABA assay; format: functional, organism-based; conditions: 168 h
Method in brief: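 Colonies grown on 7H10+OADC agar at 37 °C, then to mid-log in 7H9+OADC; about 4×10^5 CFU/mL inoculated into 7H9 with escalating compound concentrations. Incubated 37 °C for 1 week, then resazurin (0.6 mM in PBS) mixed 8:5 with 20 % Tween 80 was added and incubated overnight at 37 °C. Fluorescent resorufin read-out gave IC50.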

SMILES | pIC50 (MOLM-13) | IC50 at 24 h [1] | IC50 at 24 h [2] | pIC50 [3]
[O-][n+]1c2cccc(O)c2[n+]([O-])c2cccc(O)c21 | 5.70 | > 50 µM | > 50 µM | 6.77
COc1cccc2c1[n+]([O-])c1cccc(O)c1[n+]2[O-] | 5.85 | 46 µM | 77 µM | 7.85
[O-][n+]1c2ccccc2[n+]([O-])c2c(O)cccc21 | 4.96 | > 100 µM | 79 µM | 6.59
CCOC(=O)COc1cc(O)c2c(c1)[n+]([O-])c1ccccc1[n+]2[O-] | 5.24 | 89 µM | 194 µM | 6.77
COc1cc(OC(C)=O)c2c(c1)[n+]([O-])c1ccccc1[n+]2[O-] | 5.19 | 55 µM | 36 µM | 7.10
CCOCOc1cc(O)c2c(c1)[n+]([O-])c1ccccc1[n+]2[O-] | 5.42 | > 25 µM | > 25 µM | 7.70
[O-][n+]1c2ccccc2[n+]([O-])c2c(O)cc(O)cc21 | 4.96 |  |  | 6.25
COCOc1cc(O)c2c(c1)[n+]([O-])c1ccccc1[n+]2[O-] | 5.28 | > 50 µM | > 100 µM | 6.96
CCOc1cc(O)c2c(c1)[n+]([O-])c1ccccc1[n+]2[O-] | 5.70 | 103 µM | 87 µM | 7.40
COc1cc(O)c2c(c1)[n+]([O-])c1ccccc1[n+]2[O-] | 5.42 | 81 µM | 38 µM | 7.30
CC(=O)Oc1cc(OC(C)=O)c2c(c1)[n+]([O-])c1ccccc1[n+]2[O-] | 4.46 |  |  | 5.30
[O-][n+]1c2ccccc2[n+]([O-])c2cc(O)c(O)cc21 | < 4.30 |  |  | < 4.30
CC(=O)Oc1cc(O)c2c(c1)[n+]([O-])c1ccccc1[n+]2[O-] | 4.80 |  |  | 6.07
CCOC(=O)COc1cc(OCC(=O)OCC)c2c(c1)[n+]([O-])c1ccccc1[n+]2[O-] | 5.70 | > 200 µM | > 200 µM | 5.54
CCOCOc1cc(OC)c2c(c1)[n+]([O-])c1ccccc1[n+]2[O-] | 5.29 | > 25 µM | > 25 µM | 7.22
COc1cc2c(cc1O)[n+]([O-])c1ccccc1[n+]2[O-] | < 4.00 |  |  | 4.95
COc1cc(O)cc2c1[n+]([O-])c1ccccc1[n+]2[O-] | < 4.00 | > 200 µM | > 100 µM | 5.72
COc1cc(OC)c2c(c1)[n+]([O-])c1ccccc1[n+]2[O-] | 5.22 | 108 µM | 46 µM | 6.92
CCOC(=O)COc1cc(OC)cc2c1[n+]([O-])c1ccccc1[n+]2[O-] | 5.85 | 19 µM | 14 µM | 5.62
CCOC(=O)COc1cc(OC)c2c(c1)[n+]([O-])c1ccccc1[n+]2[O-] | 5.00 |  |  | 6.60
COc1cccc2c1[n+]([O-])c1ccccc1[n+]2[O-] | 5.85 | 12 µM | 32 µM | 7.40
